Measured values from ChEMBL document CHEMBL1153738 (J Nat Prod, 2009).
≈ marks a conversion by molar mass, not a printed value.

Experiments:
[1] = molecular target: T1, Endothelin-1 receptor (Homo sapiens) (UniProt P25101); test: Displacement of [3H]BQ-123 from human ETA receptor in human SK-N-MC cells at 100 ug/ml after 60 mins by scintillation counting; format: cell-based
T1 sequence (whole entry): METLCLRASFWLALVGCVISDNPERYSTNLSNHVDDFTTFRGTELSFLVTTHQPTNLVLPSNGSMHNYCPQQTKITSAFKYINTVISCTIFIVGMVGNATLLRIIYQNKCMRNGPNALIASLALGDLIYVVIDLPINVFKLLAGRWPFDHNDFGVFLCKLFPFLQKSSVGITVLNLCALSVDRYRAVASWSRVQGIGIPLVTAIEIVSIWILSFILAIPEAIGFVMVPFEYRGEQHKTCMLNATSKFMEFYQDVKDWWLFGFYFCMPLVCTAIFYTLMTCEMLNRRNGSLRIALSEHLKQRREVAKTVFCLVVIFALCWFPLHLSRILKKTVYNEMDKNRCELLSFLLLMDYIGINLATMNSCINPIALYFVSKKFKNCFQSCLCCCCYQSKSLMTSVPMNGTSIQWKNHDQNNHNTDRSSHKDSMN
How it was run: (§1)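 Confluent human neuroblastoma SK-N-MC cells, which naturally express ETA, were PBS-washed and held 15 min at room temperature in DMEM with 0.1% BSA. […] Preincubation and incubation were 30 min each at 37 °C. Cells were then put on ice, washed, lysed in 1 M NaOH for 30 min and counted by scintillation. Results are % of specific binding.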

[2] = molecular target: T1, Endothelin-1 receptor (Homo sapiens); test: Displacement of [3H]BQ-123 from human ETA receptor in human SK-N-MC cells at 10 ug/ml after 60 mins by scintillation counting; format: cell-based; how it was run: as §1
[3] = molecular target: T2, Neuropeptide Y receptor type 1 (Homo sapiens) (UniProt P25929); test: Displacement of [3H]NPY from neuropeptide Y1 receptor in human SK-N-MC cells at 100 ug/ml after 60 mins by scintillation counting; format: cell-based
T2 sequence (whole entry): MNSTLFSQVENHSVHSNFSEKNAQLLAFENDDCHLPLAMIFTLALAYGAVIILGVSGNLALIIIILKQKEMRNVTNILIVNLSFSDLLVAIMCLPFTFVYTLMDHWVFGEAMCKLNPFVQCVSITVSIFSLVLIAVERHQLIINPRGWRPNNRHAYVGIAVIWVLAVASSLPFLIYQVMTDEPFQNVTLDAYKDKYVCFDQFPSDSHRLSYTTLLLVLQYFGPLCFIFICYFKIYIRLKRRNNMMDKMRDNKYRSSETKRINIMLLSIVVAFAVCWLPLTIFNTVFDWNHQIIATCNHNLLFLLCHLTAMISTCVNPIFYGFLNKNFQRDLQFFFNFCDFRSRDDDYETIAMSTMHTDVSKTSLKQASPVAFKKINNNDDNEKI
How it was run: (§2)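 SK-N-MC neuroblastoma cells, which natively express Y1, were grown to confluence, PBS-washed and equilibrated 15 min at room temperature in DMEM with 0.5% BSA. […] Steps were 30 min each at 37 °C, followed by ice, PBS wash, 1 M NaOH lysis for 30 min and scintillation counting. Results are % specific binding.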

[4] = molecular target: T2, Neuropeptide Y receptor type 1 (Homo sapiens); test: Displacement of [3H]NPY from neuropeptide Y1 receptor in human SK-N-MC cells at 10 ug/ml after 60 mins by scintillation counting; format: cell-based; how it was run: as §2
[5] = test system: Plasmodium falciparum; test: Antimalarial activity against Plasmodium falciparum D6 after 24 hrs by microtiter plate assay; format: functional, organism-based; details: D6, 24 h
[6] = test system: Plasmodium falciparum; test: Antimalarial activity against Plasmodium falciparum W2 after 24 hrs by microtiter plate assay; format: functional, organism-based; details: W2, 24 h

CC/C=C/C(CC)CCC[C@@]1(CC)C[C@H](CC)[C@H](CC(=O)OC)OO1 (stereo partly specified)
Activity [1]: 88% | Activity [2]: 100% | Activity [3]: 100% | Activity [4]: 100%

C/C=C1\NC(=O)[C@H](Cc2ccccc2)NC(=O)[C@@H](C(C)C)NC(=O)[C@@H]([C@@H](C)CC)NC(=O)[C@H](NC(=O)[C@H](NC(=O)[C@H](CCCN)NC(=O)[C@H]2CCCN2C(=O)[C@H](NC(=O)[C@@H](NC(=O)[C@@H](NC(=O)[C@H](NC(=O)CCCC(C)(C)O)C(C)C)[C@@H](C)O)C(C)C)C(C)C)[C@@H](C)CC)[C@H](C)OC(=O)[C@H](C(C)C)NC1=O
IC50 [5]: 1.5 µg/mL (≈ 1 µM) | IC50 [6]: 1.2 µg/mL (≈ 0.803 µM)

O=C1C2=C(C3=NCCc4c[nH]c1c43)C1(C=C(Br)C(O)C(Br)=C1)CCN2 (stereo unspecified)
Activity [1]: 100% | Activity [2]: 100% | Activity [3]: 29% | Activity [4]: 82%

CC/C=C/C(CC)CCC[C@@]1(CC)C[C@H](CC)[C@H](CC(=O)O)OO1 (stereo partly specified)
Activity [1]: 68% | Activity [2]: 100% | Activity [3]: 56% | Activity [4]: 100%

O=C1C[C@H]2S[C@H]3C[C@]2(C=C1Br)C1=C(N3)C(=O)c2[nH]cc3c2C1=NCC3
Activity [1]: 79% | Activity [2]: 100% | Activity [3]: 40% | Activity [4]: 90%

Nc1ncc(C2=CCNC(=O)c3[nH]c(Br)c(Br)c32)[nH]1
Activity [1]: 68% | Activity [2]: 78% | Activity [3]: 81% | Activity [4]: 100%

CC(C)C[C@H]1NC(=O)[C@@H](Cc2ccccc2)NC(=O)[C@@H](CC(C)C)NC(=O)[C@H](NC(=O)[C@@H](Cc2ccccc2)NC(=O)C(C)C)[C@H](C)OC(=O)[C@H](CO)NC(=O)[C@@H]([C@H](C)O)NC1=O
Activity [1]: 96% | Activity [2]: 99% | Activity [3]: 18% | Activity [4]: 100%

CN(C)CCc1c[nH]c2ccc(Br)cc12
Activity [1]: 89% | Activity [2]: 97% | Activity [3]: 76% | Activity [4]: 100%

CC(=O)OC(C)C(OC(C)=O)C(CCCCCCCCCCCCC1=CC(C)OC1=O)C(=O)O (stereo unspecified)
Activity [1]: 79% | Activity [2]: 98% | Activity [3]: 86% | Activity [4]: 100%

CN(C)CCc1c[nH]c2cc(Br)c(Br)cc12
Activity [1]: 62% | Activity [2]: 100% | Activity [3]: 17% | Activity [4]: 100%

Nc1nc([C@H]2[C@H](CNC(=O)c3cc(Br)c[nH]3)[C@@H](CNC(=O)c3cc(Br)c[nH]3)[C@@H]2c2c[nH]c(N)n2)c[nH]1
Activity [1]: 80% | Activity [2]: 100% | Activity [3]: 12% | Activity [4]: 95%

N=C(NCCCCCCNC(=N)NC(=N)Nc1ccc(Cl)cc1)NC(=N)Nc1ccc(Cl)cc1
Activity [1]: 79% | Activity [2]: 100% | Activity [3]: 81% | Activity [4]: 100%
